Experimental data taken from ChEMBL document CHEMBL5108039, “Piperazine tethered bergenin heterocyclic hybrids: design, synthesis, anticancer activity, and molecular docking studies” (RSC Med Chem, 2022).
pIC50: −log10 of the molar value.

Key:
[1] = tested on: HCT-15; test: Cytotoxicity against human HCT-15 cells assessed as cell growth inhibition; assay type: functional, cell-based
How it was run: (§1)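 Compounds were dissolved in sterile DMSO as 10 mg ml−1 stocks and tested for in vitro growth inhibition of human cancer cell lines. Doxorubicin was the standard drug and DMSO (0.01%) the vehicle control. IC50 values are reported as means.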

[2] = tested on: SCC-9; test: Cytotoxicity against human SCC-9 cells assessed as cell growth inhibition; assay type: functional, cell-based; how it was run: as §1
[3] = tested on: MCF7; test: Cytotoxicity against human MCF7 cells assessed as cell growth inhibition; assay type: functional, cell-based; how it was run: as §1
[4] = Cytotoxicity against human BEAS-2B cells assessed as cell growth inhibition; assay type: toxicity, cell-based
How it was run: (§2)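 Compounds were dissolved in sterile DMSO as 10 mg ml−1 stocks and tested in vitro for cytotoxicity in a cell-line panel, with DMSO (0.01%) as vehicle control and doxorubicin as standard. Mean IC50 values were reported, and the normal lung epithelial cells were tested up to 100 μM.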

[5] = tested on: A549; test: Cytotoxicity against human A549 cells assessed as cell growth inhibition; assay type: functional, cell-based; how it was run: as §2
[6] = tested on: CAL-27; test: Cytotoxicity against human CAL-27 cells assessed as cell growth inhibition; assay type: functional, cell-based; how it was run: as §1

Compound	pIC50 [1]	pIC50 [2]	pIC50 [3]	pIC50 [4]	pIC50 [5]	pIC50 [6]
CCOc1ccc2nc(NC(=O)CN3CCN(Cc4c(O)c(OC)c(O)c5c4C(=O)OC4C5O[C@H](CO)[C@@H](O)[C@@H]4O)CC3)sc2c1 (stereo partly specified)	< 4.00	< 4.00	< 4.00	< 4.00	< 4.00	4.08
COc1c(O)c(CN2CCN(CC(=O)Nc3nc4c(Cl)cccc4s3)CC2)c2c(c1O)C1O[C@H](CO)[C@@H](O)[C@H](O)C1OC2=O (stereo partly specified)	4.52	4.76	4.71	4.66	4.65	4.81
COc1ccc(S(=O)(=O)N2CCN(Cc3c(O)c(OC)c(O)c4c3C(=O)OC3C4O[C@H](CO)[C@@H](O)[C@@H]3O)CC2)cc1OC (stereo partly specified)	< 4.00	< 4.00	< 4.00	< 4.00	< 4.00	< 4.00
COc1ccc2nc(NC(=O)CN3CCN(Cc4c(O)c(OC)c(O)c5c4C(=O)OC4C5O[C@H](CO)[C@@H](O)[C@@H]4O)CC3)sc2c1 (stereo partly specified)	< 4.00	< 4.00	< 4.00	< 4.00	< 4.00	< 4.00
COc1c(O)c(CN2CCN(S(=O)(=O)c3ccc(C)cc3)CC2)c2c(c1O)C1O[C@H](CO)[C@@H](O)[C@H](O)C1OC2=O (stereo partly specified)	< 4.00	< 4.00	< 4.00	4.29	< 4.00	4.25
COc1c(O)c(CN2CCN(CC(=O)Nc3nc4ccc([N+](=O)[O-])cc4s3)CC2)c2c(c1O)C1O[C@H](CO)[C@@H](O)[C@H](O)C1OC2=O (stereo partly specified)	4.07	4.42	< 4.00	4.23	< 4.00	4.52
COc1c(O)c(CN2CCN(CC(=O)Nc3nc(-c4ccc(Cl)cc4)cs3)CC2)c2c(c1O)C1O[C@H](CO)[C@@H](O)[C@H](O)C1OC2=O (stereo partly specified)	< 4.00	< 4.00	4.43	< 4.00	4.30	4.33
COc1c(O)c(CN2CCN(S(=O)(=O)c3ccc(C(F)(F)F)cc3)CC2)c2c(c1O)C1O[C@H](CO)[C@@H](O)[C@H](O)C1OC2=O (stereo partly specified)	< 4.00	< 4.00	< 4.00	< 4.00	< 4.00	4.16
COc1c(O)c(CN2CCN(S(=O)(=O)c3ccc(OC(F)(F)F)cc3)CC2)c2c(c1O)C1O[C@H](CO)[C@@H](O)[C@H](O)C1OC2=O (stereo partly specified)	< 4.00	< 4.00	< 4.00	< 4.00	< 4.00	< 4.00
COc1c(O)c(CN2CCN(S(=O)(=O)c3ccc([N+](=O)[O-])cc3)CC2)c2c(c1O)C1O[C@H](CO)[C@@H](O)[C@H](O)C1OC2=O (stereo partly specified)	< 4.00	< 4.00	< 4.00	< 4.00	< 4.00	4.04
COc1c(O)c(CN2CCN(S(=O)(=O)c3ccc(F)cc3Cl)CC2)c2c(c1O)C1O[C@H](CO)[C@@H](O)[C@H](O)C1OC2=O (stereo partly specified)	< 4.00	< 4.00	< 4.00	< 4.00	< 4.00	< 4.00
COc1c(O)c(CN2CCN(CC(=O)Nc3nc4ccccc4s3)CC2)c2c(c1O)C1O[C@H](CO)[C@@H](O)[C@H](O)C1OC2=O (stereo partly specified)	< 4.00	4.19	< 4.00	4.01	< 4.00	4.04
COc1c(O)c(CN2CCN(CC(=O)Nc3nc(-c4cccc5ccccc45)cs3)CC2)c2c(c1O)C1O[C@H](CO)[C@@H](O)[C@H](O)C1OC2=O (stereo partly specified)	4.06	4.18	< 4.00	4.08	< 4.00	4.24
COc1c(O)c(CN2CCN(S(=O)(=O)c3cccc4ccccc34)CC2)c2c(c1O)C1O[C@H](CO)[C@@H](O)[C@H](O)C1OC2=O (stereo partly specified)	< 4.00	< 4.00	< 4.00	< 4.00	< 4.00	4.13
COc1c(O)cc2c(c1O)C1O[C@H](CO)[C@@H](O)[C@H](O)C1OC2=O (stereo partly specified)	< 4.00	< 4.00	< 4.00	< 4.00	< 4.00	< 4.00
COc1c(O)c(CN2CCN(S(=O)(=O)c3ccccc3)CC2)c2c(c1O)C1O[C@H](CO)[C@@H](O)[C@H](O)C1OC2=O (stereo partly specified)	< 4.00	< 4.00	< 4.00	< 4.00	< 4.00	4.07
COc1c(O)c(CN2CCN(S(=O)(=O)c3ccc(F)c(F)c3F)CC2)c2c(c1O)C1O[C@H](CO)[C@@H](O)[C@H](O)C1OC2=O (stereo partly specified)	< 4.00	< 4.00	< 4.00	< 4.00	< 4.00	< 4.00
COc1c(O)c(CN2CCN(S(=O)(=O)c3ccc(F)c(Cl)c3)CC2)c2c(c1O)C1O[C@H](CO)[C@@H](O)[C@H](O)C1OC2=O (stereo partly specified)	< 4.00	< 4.00	< 4.00	< 4.00	< 4.00	4.03
COc1c(O)c(CN2CCN(S(=O)(=O)c3cccs3)CC2)c2c(c1O)C1O[C@H](CO)[C@@H](O)[C@H](O)C1OC2=O (stereo partly specified)	< 4.00	< 4.00	< 4.00	< 4.00	< 4.00	< 4.00
COc1c(O)c(CN2CCN(S(=O)(=O)c3ccc(Br)cc3)CC2)c2c(c1O)C1O[C@H](CO)[C@@H](O)[C@H](O)C1OC2=O (stereo partly specified)	< 4.00	< 4.00	< 4.00	4.65	< 4.00	< 4.00
COc1c(O)c(CN2CCN(CC(=O)Nc3nc(-c4ccc5ccccc5c4)cs3)CC2)c2c(c1O)C1O[C@H](CO)[C@@H](O)[C@H](O)C1OC2=O (stereo partly specified)	< 4.00	< 4.00	4.60	< 4.00	4.39	4.37
COc1c(O)c(CN2CCN(S(=O)(=O)c3ccc(F)c(F)c3)CC2)c2c(c1O)C1O[C@H](CO)[C@@H](O)[C@H](O)C1OC2=O (stereo partly specified)	< 4.00	< 4.00	< 4.00	< 4.00	< 4.00	< 4.00
COc1c(O)c(CN2CCN(CC(=O)Nc3nc4ccc(Cl)cc4s3)CC2)c2c(c1O)C1O[C@H](CO)[C@@H](O)[C@H](O)C1OC2=O (stereo partly specified)	4.01	4.49	4.19	4.35	4.18	< 4.00
COc1c(O)c(CN2CCN(CC(=O)Nc3nc4ccc(F)cc4s3)CC2)c2c(c1O)C1O[C@H](CO)[C@@H](O)[C@H](O)C1OC2=O (stereo partly specified)	< 4.00	< 4.00	< 4.00	< 4.00	< 4.00	4.28
COc1ccc(S(=O)(=O)N2CCN(Cc3c(O)c(OC)c(O)c4c3C(=O)OC3C4O[C@H](CO)[C@@H](O)[C@@H]3O)CC2)cc1 (stereo partly specified)	< 4.00	< 4.00	< 4.00	< 4.00	< 4.00	< 4.00
COc1c(O)c(CN2CCN(CC(=O)Nc3nc4c(C)cccc4s3)CC2)c2c(c1O)C1O[C@H](CO)[C@@H](O)[C@H](O)C1OC2=O (stereo partly specified)	< 4.00	< 4.00	< 4.00	< 4.00	< 4.00	4.09
